M1 ag – agonists of human M1 muscarinic receptor | activation, % at 3 µM | AID 588814 | CHO-K1 hM1, Fluo-8 calcium fluorescence, agonist mode; 0% DMSO, 100% acetylcholine EC100 | 0.33% of 360,000 active | P11229;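 active = activation above the run's mean compound activation plus 3 SD, cut at about 16% in these data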;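 note: peak over basal fluorescence ratio within a 140 s kinetic read after compound addition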
CHRM5 antagonist – CHRM5 antagonism in calcium assay; P08912; CHO-hM5 cells, Fluo-8 calcium fluorescence, ACh EC80; inhibition, % at 3 µM; 0.59% of 360,000 active; AID 624040;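 active = inhibition above a per-plate cutoff, the mean of that plate's test compounds plus 3 SD, cut at about 27% in these data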;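 note: 0% = acetylcholine EC80 with DMSO and 100% = DMSO without agonist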
Target sequence (P08912 whole entry, looked up): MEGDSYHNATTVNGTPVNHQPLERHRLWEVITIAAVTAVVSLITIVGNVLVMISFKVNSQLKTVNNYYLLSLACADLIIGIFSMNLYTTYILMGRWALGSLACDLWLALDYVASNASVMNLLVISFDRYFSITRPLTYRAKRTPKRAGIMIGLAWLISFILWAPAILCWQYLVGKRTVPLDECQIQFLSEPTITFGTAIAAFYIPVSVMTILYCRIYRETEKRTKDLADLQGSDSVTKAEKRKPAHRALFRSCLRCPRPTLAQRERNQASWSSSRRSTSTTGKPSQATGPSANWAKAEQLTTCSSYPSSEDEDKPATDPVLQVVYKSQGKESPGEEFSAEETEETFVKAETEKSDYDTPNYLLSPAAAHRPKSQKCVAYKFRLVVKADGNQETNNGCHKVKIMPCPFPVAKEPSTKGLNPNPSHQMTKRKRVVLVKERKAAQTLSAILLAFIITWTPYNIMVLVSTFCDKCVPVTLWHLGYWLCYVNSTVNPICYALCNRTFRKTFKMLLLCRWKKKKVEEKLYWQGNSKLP
CHRM5 PAM – CHRM5 positive allosteric modulation | activation, % at 3 µM | CHO-K1 hM5, Fluo-8 calcium, ACh EC20 PAM; 0% = ACh EC20, 100% = ACh EC100 | 0.3% of 360,000 active | AID 624038;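 active = activation above the run cutoff, the mean activation of all test compounds plus 3 SD, cut at about 18% in these data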
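system = human M5 receptor in CHO-K1 cells | reagent = EC20 acetylcholine as agonist stimulus | compound dosing = single-point, 3 µM nominal | incubation = Fluo-8 loading 80 min at 37 °C plus 30 min room temperature | detection = Fluo-8 calcium dye fluorescence, kinetic read | benchmarks = low control EC20 acetylcholine (0%), high control EC100 acetylcholine (100%)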
M1 PAM – potentiates human M1 receptor response to acetylcholine; CHO-K1 hM1, Fluo-8 calcium fluorescence, ACh EC20; 0% = ACh EC20, 100% = maximal ACh; AID 588819; activation, % at 3 µM; 0.088% of 360,000 active; P11229; in the data active = activation above about 19%, passing the limit was not always enough
M5 ag – CHRM5 agonism in calcium assay. P08912. CHO-K1 hM5 cells, Fluo-8 calcium fluorescence; 0% DMSO wells, 100% maximal acetylcholine response. activation, % at 3 µM. 0.19% of 360,000 active. AID 624037;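 active = activation above the run's mean over test compounds plus 3 SD, cut at about 23% in these data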;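 note: signal is peak over basal fluorescence ratio across the kinetic read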
M1 antag – antagonists of human M1 muscarinic receptor | CHO-K1 hM1, Fluo-8 calcium fluorescence, ACh EC80 antagonist | inhibition, % at 3 µM | P11229 | 1.3% of 360,000 active;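 active = percent inhibition above its own plate's cutoff, namely the mean of that plate's compound wells plus 3 SD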;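 note: peak over basal fluorescence ratio during 140 s after agonist addition; 0% = ACh EC80 plus DMSO and 100% = DMSO alone without agonist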
Starred values were filed as active, the others as inactive; . = no result given. An excerpt weighted towards active compounds, which were near 2% of everything screened.

SMILES	M1 ag	CHRM5 antagonist	CHRM5 PAM	M1 PAM	M5 ag	M1 antag
CN(C)CCC1Sc2ccccc2Oc2ccccc21 (centres undefined)	-4	23	-49	-22	-15	48*
CN(C(=O)c1ccc(NC(=O)Cc2ccc([N+](=O)[O-])cc2)cc1)C1CC1	11	18	-4	-16	22	26
Cc1ccc(C)c(N2CCN(C(=O)CCCOc3cc(=O)n(C)c4ccccc34)CC2)c1	2	18	-19	-13	1	37*
O=[N+]([O-])c1ccccc1/C=C/CN1CCCCC1CO (centres undefined)	-7	-6	2	-12	-26	9
CCCCOCCCNC(=O)C[C@@H]1C[C@@]2(C(=O)OCC)CCC=C2N(Cc2ccc3c(c2)OCO3)C1=O	.	-7	-3	.	-3	.
CCOC(=O)C1=NNC(C(=O)c2ccccc2)C1c1ccc(Cl)cc1 (centres undefined)	-5	13	-14	-2	-2	-1
CC(=O)c1c(C)nn(CC(=O)NC2CCCN(Cc3ccc(CC(C)C)cc3)C2)c1C (centres undefined)	-5	3	2	-24	-7	47*
FC(F)(F)c1cccc(NC(=S)NC(c2ccccc2)c2ccccc2)c1	-4	27*	-19	-10	2	18
COc1ccc(-c2csc(NC(=O)c3ccccc3F)n2)cc1	-3	5	2	-1	0	-2
O=C(c1ccc(CS(=O)c2ccccc2Cl)o1)N1CCN(C2CCCCC2)CC1 (centres undefined)	-7	-3	-2	0	-1	-14
CN1CSC2=C(C#N)C(c3cccc(OCc4ccccc4)c3)CC(=O)N2C1 (centres undefined)	0	-6	-18	0	40*	-2
COc1c2ccc(OCC/C(C)=C/C(=O)C=C(C)C)cc2nc2occc12	-5	-4	20*	3	2	0
C=CC[C@@H](CC(=O)N[C@@H](CO)Cc1ccccc1)C(=O)NC[C@H](OC(=O)[C@@H](CC=C)Cc1ccc(F)cc1)c1ccccc1	-3	14	-11	-9	2	19
O=[N+]([O-])c1ccc(N2CCN(C(=S)NCc3ccc(Cl)cc3)CC2)cc1	0	29*	-20	-10	2	37*
Cc1nnc2ccc(-c3cccc(NS(=O)(=O)c4ccccc4Cl)c3)nn12	-7	3	0	-3	0	2
Cc1cc(C)c(N(CC(=O)NCc2ccccc2)C(=O)c2csnn2)c(C)c1	-6	-14	23*	5	2	-4
CCCCN(C=O)c1c(CC)nc2ccc(C(=O)N(C)Cc3ccco3)cn12	-3	7	-2	11	2	-23
CCCCCCn1c(=O)n2n(c1=O)[C@@H]1CN(S(=O)(=O)c3ccc(C)cc3)C[C@]1(O)[C@@H](OC(=O)Nc1cccs1)C2	-8	5	3	7	-3	-10
Fc1cccc(F)c1CSc1nc2ccccc2[nH]1	-6	-1	-3	1	-3	3
CC[N+](CC)(CC)CCOc1ccc(/C=C/c2ccccc2)cc1	-7	95*	-18	-27	-1	95*
Cc1cccc(Nc2nc(N)nc(CN3CCN(Cc4ccc5c(c4)OCO5)CC3)n2)c1	-5	3	-2	-16	-1	21*
CCc1ccc(/C=C2\SC(=S)N(CCCC(=O)N(CCO)c3ccccc3)C2=O)cc1	-3	9	-5	0	0	2
Cc1cc(S(=O)(=O)NCc2ccccc2)ccc1OCC(=O)NCc1ccccn1	-7	30*	-9	6	-3	-9
CCN(CC)CCN(Cc1cc2cc(C)ccc2[nH]c1=O)C(=S)Nc1ccccc1	-6	46*	-16	1	52*	2
N#C/C(=C/c1ccc(N2CCOCC2)o1)C(=O)Nc1ccccc1	50*	27*	-21	-23	43*	32
SMILES	M1 ag	CHRM5 antagonist	CHRM5 PAM	M1 PAM	M5 ag	M1 antag
COCCCNC(=O)c1cn(Cc2c(F)cccc2Cl)nn1	-3	-14	30*	6	0	-4
COc1ccccc1NC(=O)N(C)C[C@@H]1OCc2cnnn2CCCC(=O)N([C@@H](C)CO)C[C@@H]1C	-2	2	0	7	0	-15
COc1ccc2c(c1)sc(N)[n+]2Cc1cc(C)cc2cccnc12	-7	4	-13	-23	-4	65*
COc1ccc(N2CCN(C(CNC(=O)CC(C)(C)C)c3ccc4c(c3)OCO4)CC2)cc1 (centres undefined)	-13	25	-16	-38	-10	31*
CCOC(=O)c1cc2n(n1)C(C(F)(F)C(F)(F)F)CC(C)N2 (centres undefined)	17*	11	-2	19	-1	-33
Cn1cc(S(=O)(=O)N2CCc3ccccc32)cc1C(=O)NC(C)(C)C	4	41*	-22	-15	10	32*
O=C(NNC(=S)NC(=O)c1ccccc1[N+](=O)[O-])c1ccccc1[N+](=O)[O-]	-4	-7	5	9	4	-2
CC(=O)N(C)c1ccc(NC(=O)Nc2ccc(Cl)cc2)cc1	4	29*	-29	-16	7	36
O=c1[nH]c(=S)[nH]c2c1[C@H](CCc1cccc(Cl)c1)O[C@H](C1CCCC1)C2	.	-7	8	.	11	.
CCn1c(SCCN2CCCCC2)nnc1-c1ccc(S(=O)(=O)N2CCOCC2)cc1	-4	12	-2	-20	-17	93*
CCOC(=O)C1=C[C@@H](C(C)C)N(S(=O)(=O)c2ccc([N+](=O)[O-])cc2)[C@H]1c1ccccc1	-6	8	-9	-22	1	58*
CCOC(=O)Cn1c(=O)oc2cc(S(=O)(=O)NC3CCCc4ccccc43)ccc21 (centres undefined)	1	1	-10	-2	3	1
O=C(CN1C(=O)S/C(=C/c2cccs2)C1=O)N1CCOCC1	-3	4	-2	-11	0	38*
Cc1noc(C)c1CSCC(=O)N1CCN(c2ccc([N+](=O)[O-])cc2)CC1	1	29*	-25	-21	2	58*
COC(=O)C[C@H]1C=C[C@@H](NC(=O)c2ccncc2)[C@@H](CO)O1	.	8	-4	.	-1	.
COc1ccc(N2CCN(C(=O)c3ccc4c(=O)n5c(nc4c3)CCCCC5)CC2)cc1	-8	2	-1	2	-2	-1
O=C(C[C@H]1C[C@H]2c3cc(NS(=O)(=O)c4ccc(F)cc4)ccc3O[C@H]2[C@H](CO)O1)NCc1ccncc1	-5	5	1	-1	1	-5

Source: PubChem BioAssay (The Scripps Research Institute Molecular Screening Center)
